Measured values reported in ChEMBL document CHEMBL1134485, “Diguanidino and "reversed" diamidino 2,5-diarylfurans as antimicrobial agents” (2001).
≈ marks a conversion by molar mass, not a printed value.

How the values were obtained:
Nucleic Acid [1] = tested on: Nucleic Acid
Nucleic Acid [2] = tested on: Nucleic Acid; remark: listed apart in the source
Candida albicans [3] = test: In vitro minimum fungicidal concentration against Candida albicans.; assay type: functional
Outline: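 Yeast MFC: after broth macrodilution (RPMI 1640/MOPS pH 7.0, 0.5 × 10³ to 2.5 × 10³ CFU/mL, 35 °C, 48 h or 72 h for C. neoformans, drug 100 to 0.09 µg/mL), 100 µL from tubes with complete inhibition plated on Sabouraud agar; lowest concentration yielding three or fewer colonies recorded.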

Aspergillus fumigatus [4] = test: Antimicrobial activity against Aspergillus fumigatus (MIC); assay type: functional
Candida albicans [5] = test: In vitro minimum inhibitory concentration against Candida albicans.; assay type: functional
Aspergillus fumigatus [6] = test: In vitro minimum fungicidal concentration required to inhibit Aspergillus fumigatus(MFC); assay type: functional
Outline: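 Mould MFC: 100 µL aliquots from macrodilution tubes (RPMI 1640/MOPS pH 7.0, 0.5 × 10³ to 2.5 × 10³ CFU/mL conidial inoculum, 30 °C, 48-72 h, drug 100 to 0.09 µg/mL) showing complete growth inhibition plated on Sabouraud agar; MFC taken as lowest drug concentration giving three or fewer colonies.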

[7] = tested on: Mycobacterium tuberculosis; test: In vitro minimum inhibitory concentration required to inhibit Mycobacterium tuberculosis; assay type: functional
Outline: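 M. tuberculosis H37Rv grown in BACTEC 12B medium; fluorometric broth microdilution (Microplate Alamar Blue Assay). […] MIC = lowest concentration reducing relative fluorescence units by ≥90% relative to control culture. Testing done by TAACF.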

Row | SMILES | ΔTm (Nucleic Acid [1]) | ΔTm (Nucleic Acid [2]) | MFC (Candida albicans [3]) | MIC (Aspergillus fumigatus [4]) | MIC (Candida albicans [5]) | MFC (Aspergillus fumigatus [6]) | MIC [7]
1 | Cc1cc(NC(=N)N)cc(C)c1-c1ccc(-c2c(C)cc(NC(=N)N)cc2C)o1 | 1.4 | 2.7 |  |  |  |  | 
2 | Cc1cc(NC(=N)c2ccccn2)ccc1-c1ccc(-c2ccc(NC(=N)c3ccccn3)cc2C)o1 | 8.9 | 22.6 | 10 µg/mL (≈ 20.6 µM) | 10 µg/mL (≈ 20.6 µM) | 10 µg/mL (≈ 20.6 µM) | 100 µg/mL (≈ 206 µM) | ≤ 1 µg/mL
3 | N=C(Nc1ccc(-c2ccc(-c3ccc(NC(=N)c4ccccn4)cc3)o2)cc1)c1ccccn1 | 7.5 | 19.6 |  |  |  |  | 1.56 µg/mL (≈ 3.4 µM)
4 | Cl.Cl.N=C(Nc1ccc(-c2ccc(-c3ccc(NC(=N)c4ccccc4)cc3)o2)cc1)c1ccccc1 | 15 | 28.6 | 50 µg/mL |  | 25 µg/mL |  | 1.56 µg/mL
5 | N=C(N)c1ccc(-c2ccc(-c3ccc(C(=N)N)cc3)o2)cc1 [FURAMIDINE] | 11.7 | 25 | 25 µg/mL (≈ 82.1 µM) |  | 6.25 µg/mL (≈ 20.5 µM) |  | 
